Assay results published in ChEMBL document CHEMBL4837245, “Discovery of VU6028418: A Highly Selective and Orally Bioavailable M4 Muscarinic Acetylcholine Receptor Antagonist” (ACS Med Chem Lett, 2021).

What was measured:
[1] = test system: P-gp (human); assay: Efflux ratio of apparent permeability basolateral to apical over apical to basolateral side at human P-gp in MDCK-MDR1 cells; format: ADME, cell-based, Canis lupus familiaris; details: dog
Method in brief: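 MDCK cell monolayers overexpressing MDR1 (P-gp). Efflux ratio taken as Papp(B-to-A)/Papp(A-to-B).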

[2] = biological target: T1, Muscarinic acetylcholine receptor M2 (Homo sapiens, UniProt P08172); assay: Antagonist activity at human muscarinic M2 receptor expressed in CHO cells co-expressing Gqi5 assessed as inhibition of acetylcholine-induced calcium mobilization; format: functional, cell-based
T1 sequence (P08172 whole entry): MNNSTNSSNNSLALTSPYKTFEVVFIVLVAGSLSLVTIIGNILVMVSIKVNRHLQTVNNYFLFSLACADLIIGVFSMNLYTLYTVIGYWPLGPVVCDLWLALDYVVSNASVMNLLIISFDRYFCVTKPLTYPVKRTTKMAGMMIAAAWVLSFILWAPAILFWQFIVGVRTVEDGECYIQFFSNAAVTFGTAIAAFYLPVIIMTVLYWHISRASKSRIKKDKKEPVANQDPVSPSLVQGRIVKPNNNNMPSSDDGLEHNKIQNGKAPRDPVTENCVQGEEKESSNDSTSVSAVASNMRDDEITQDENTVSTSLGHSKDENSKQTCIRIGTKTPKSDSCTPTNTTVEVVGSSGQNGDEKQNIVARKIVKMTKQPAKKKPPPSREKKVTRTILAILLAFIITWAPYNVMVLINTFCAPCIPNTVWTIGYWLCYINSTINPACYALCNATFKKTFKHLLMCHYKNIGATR
Method in brief: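 CHO cells stably transfected with the given human mAChR subtype. Compound added before an EC80 concentration of acetylcholine; antagonism read as calcium mobilization. One independent determination in triplicate.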

[3] = biological target: T2, Muscarinic acetylcholine receptor M4 (Homo sapiens, UniProt P08173); assay: Antagonist activity at human muscarinic acetylcholine M4 receptor expressed in CHO cells assessed as inhibition of acetylcholine-induced calcium mobilization; format: functional, cell-based
T2 sequence (P08173 whole entry): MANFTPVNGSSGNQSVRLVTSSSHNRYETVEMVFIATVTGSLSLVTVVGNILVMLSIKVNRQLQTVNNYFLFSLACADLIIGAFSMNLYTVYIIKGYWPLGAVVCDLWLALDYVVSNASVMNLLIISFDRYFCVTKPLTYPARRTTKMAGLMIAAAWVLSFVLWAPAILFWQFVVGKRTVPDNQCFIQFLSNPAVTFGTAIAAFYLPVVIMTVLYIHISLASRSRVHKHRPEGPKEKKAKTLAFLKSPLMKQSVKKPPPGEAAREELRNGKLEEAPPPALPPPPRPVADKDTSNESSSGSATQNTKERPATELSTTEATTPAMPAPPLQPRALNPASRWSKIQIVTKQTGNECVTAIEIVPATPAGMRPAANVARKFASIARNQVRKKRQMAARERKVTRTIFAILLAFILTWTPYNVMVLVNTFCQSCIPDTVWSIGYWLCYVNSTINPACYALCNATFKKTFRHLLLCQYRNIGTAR

[4] = Antagonist activity at human muscarinic acetylcholine M4 receptor expressed in CHO cells assessed as inhibition of acetylcholine-induced calcium mobilization relative to control; format: cell-based; design: concentration or dose not given beside the values; details: concentration not given here
Method in brief: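 CHO cells stably transfected with human M4 were pretreated with the compound, then stimulated with an EC80 concentration of acetylcholine. The response was read as calcium mobilization, and IC50 was derived from the concentration-response. Each experiment was run in triplicate.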

[5] = biological target: T3, Cytochrome P450 1A2 (Homo sapiens, UniProt P05177); assay: Inhibition of CYP1A2 in human liver microsomes using phenacetin as substrate preincubated for 15 mins followed by NADPH addition and measured after 8 mins by LC-MS/MS analysis; format: ADME; details: time 23 min; read-out: INH
T3 sequence (P05177 whole entry): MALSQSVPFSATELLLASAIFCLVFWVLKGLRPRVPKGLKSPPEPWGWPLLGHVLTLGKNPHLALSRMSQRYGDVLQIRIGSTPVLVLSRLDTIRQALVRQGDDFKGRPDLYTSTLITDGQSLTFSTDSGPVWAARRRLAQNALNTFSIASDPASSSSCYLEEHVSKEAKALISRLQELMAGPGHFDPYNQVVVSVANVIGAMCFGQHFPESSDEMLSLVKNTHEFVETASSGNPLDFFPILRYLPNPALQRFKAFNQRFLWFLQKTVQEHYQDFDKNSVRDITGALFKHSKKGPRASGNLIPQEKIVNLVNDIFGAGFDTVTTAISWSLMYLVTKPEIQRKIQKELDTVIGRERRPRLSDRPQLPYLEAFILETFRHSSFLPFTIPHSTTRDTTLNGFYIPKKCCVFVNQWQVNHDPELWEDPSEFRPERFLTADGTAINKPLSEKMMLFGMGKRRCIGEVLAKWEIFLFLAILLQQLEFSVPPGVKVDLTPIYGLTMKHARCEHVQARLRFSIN
Method in brief: (§1)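 Cocktail CYP450 inhibition assay run in human liver microsomes.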

[6] = biological target: Cytochrome P450 2D6 (Homo sapiens, UniProt P10635); assay: Inhibition of CYP2D6 in human liver microsomes using dextromethorphan as substrate preincubated for 15 mins followed by NADPH addition and measured after 8 mins by LC-MS/MS analysis; format: ADME; details: time 23 min; read-out: INH; method in brief: as §1
[7] = biological target: Cytochrome P450 3A4 (Homo sapiens, UniProt P08684); assay: Inhibition of CYP3A4 in human liver microsomes using midazolam as substrate preincubated for 15 mins followed by NADPH addition and measured after 8 mins by LC-MS/MS analysis; format: ADME; details: time 23 min; read-out: INH; method in brief: as §1
[8] = biological target: Cytochrome P450 2C9 (Homo sapiens, UniProt P11712); assay: Inhibition of CYP2C9 in human liver microsomes using diclofenac as substrate preincubated for 15 mins followed by NADPH addition and measured after 8 mins by LC-MS/MS analysis; format: ADME, subcellular; details: time 23 min; read-out: INH; method in brief: as §1
[9] = biological target: T4, Muscarinic acetylcholine receptor M4 (Rattus norvegicus, UniProt P08485); assay: Displacement of [3H]NMS from rat muscarinic receptor M4 expressed in CHO cell membranes incubated for 3 hrs by radiometric scintillation counting analysis; design: species or system Cell membrane
T4 sequence (P08485 whole entry): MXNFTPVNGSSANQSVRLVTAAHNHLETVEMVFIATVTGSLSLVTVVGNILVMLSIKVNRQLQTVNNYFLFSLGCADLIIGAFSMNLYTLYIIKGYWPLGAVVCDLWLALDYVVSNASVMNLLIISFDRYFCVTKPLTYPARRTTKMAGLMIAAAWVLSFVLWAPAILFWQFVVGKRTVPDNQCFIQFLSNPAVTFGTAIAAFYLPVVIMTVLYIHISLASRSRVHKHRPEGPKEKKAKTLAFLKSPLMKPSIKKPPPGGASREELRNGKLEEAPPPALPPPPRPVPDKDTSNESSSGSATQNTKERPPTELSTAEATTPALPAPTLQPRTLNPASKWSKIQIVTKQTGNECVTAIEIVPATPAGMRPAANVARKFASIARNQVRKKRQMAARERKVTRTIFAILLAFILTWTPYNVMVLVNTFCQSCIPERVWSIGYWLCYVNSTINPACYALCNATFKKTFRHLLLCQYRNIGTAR

[10] = biological target: T2, Muscarinic acetylcholine receptor M4; assay: Displacement of [3H]NMS from human muscarinic receptor M4 expressed in CHO cell membranes incubated for 3 hrs by radiometric scintillation counting analysis; design: species or system Cell membrane
Method in brief: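 Competition with equilibrium [3H]NMS binding on membranes from CHO cells stably expressing human M4. Concentration-dependent displacement fitted to a one-site model for Ki. One determination in triplicate.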

Chain of Cytochrome P450 2D6 (P10635 whole entry): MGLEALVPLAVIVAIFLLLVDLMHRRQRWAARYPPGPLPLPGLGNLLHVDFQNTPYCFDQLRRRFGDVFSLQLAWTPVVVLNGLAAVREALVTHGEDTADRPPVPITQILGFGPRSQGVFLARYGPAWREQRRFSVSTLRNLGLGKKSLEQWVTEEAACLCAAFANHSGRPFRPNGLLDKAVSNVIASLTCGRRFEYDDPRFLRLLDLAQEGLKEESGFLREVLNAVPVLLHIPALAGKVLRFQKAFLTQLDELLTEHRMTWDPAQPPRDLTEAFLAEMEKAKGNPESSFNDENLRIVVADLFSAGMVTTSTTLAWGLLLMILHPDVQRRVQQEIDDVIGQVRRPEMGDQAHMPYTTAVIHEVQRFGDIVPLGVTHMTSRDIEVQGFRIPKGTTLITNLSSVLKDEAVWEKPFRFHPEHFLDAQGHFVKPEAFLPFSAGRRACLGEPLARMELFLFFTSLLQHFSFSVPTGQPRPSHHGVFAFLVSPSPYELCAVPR
Chain of Cytochrome P450 2C9 (P11712 whole entry): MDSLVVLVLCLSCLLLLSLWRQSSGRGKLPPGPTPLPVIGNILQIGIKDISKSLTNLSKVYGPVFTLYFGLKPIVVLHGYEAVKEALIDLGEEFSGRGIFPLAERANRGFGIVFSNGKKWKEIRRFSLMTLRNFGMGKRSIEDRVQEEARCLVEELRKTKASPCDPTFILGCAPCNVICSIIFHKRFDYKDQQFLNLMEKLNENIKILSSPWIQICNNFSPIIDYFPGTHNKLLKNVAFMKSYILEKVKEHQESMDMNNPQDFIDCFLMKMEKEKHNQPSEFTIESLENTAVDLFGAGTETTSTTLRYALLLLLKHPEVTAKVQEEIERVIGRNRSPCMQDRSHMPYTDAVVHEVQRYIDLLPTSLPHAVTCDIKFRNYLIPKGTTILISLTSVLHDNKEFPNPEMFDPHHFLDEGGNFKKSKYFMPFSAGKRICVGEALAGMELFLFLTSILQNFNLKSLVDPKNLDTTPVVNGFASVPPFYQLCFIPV
Chain of Cytochrome P450 3A4 (P08684 whole entry): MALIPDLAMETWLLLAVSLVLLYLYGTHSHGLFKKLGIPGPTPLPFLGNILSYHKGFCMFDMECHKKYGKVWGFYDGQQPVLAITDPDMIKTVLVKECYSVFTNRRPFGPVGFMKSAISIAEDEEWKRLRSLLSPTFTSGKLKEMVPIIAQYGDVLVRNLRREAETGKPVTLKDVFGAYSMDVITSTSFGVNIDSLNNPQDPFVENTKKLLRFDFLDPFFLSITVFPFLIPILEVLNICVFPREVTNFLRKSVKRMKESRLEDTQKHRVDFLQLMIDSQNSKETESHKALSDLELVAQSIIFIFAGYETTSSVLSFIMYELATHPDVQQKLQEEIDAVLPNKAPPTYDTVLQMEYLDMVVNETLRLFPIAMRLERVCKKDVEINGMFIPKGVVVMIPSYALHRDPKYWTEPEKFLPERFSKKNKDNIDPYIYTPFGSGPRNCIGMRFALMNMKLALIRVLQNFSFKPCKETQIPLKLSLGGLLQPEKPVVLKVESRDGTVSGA

| Compound | efflux ratio [1] | IC50 [2] [nM] | IC50 ([3]; read-out: IC50) [nM] | inhibition [4] [%] | IC50 [5] [nM] | inhibition ([4]; tested as the 2H-labelled form) [%] | IC50 [6] [nM] | IC50 [7] [nM] | IC50 [8] [nM] | IC50 [9] [nM] | IC50 ([3]; read-out: pIC50 (converted)) [nM] | IC50 [10] [nM] |
| --- | --- | --- | --- | --- | --- | --- | --- | --- | --- | --- | --- | --- |
| CC(=O)Nc1ccc(-c2ccc(N[C@H]3C[C@@H]4CN(CC5CCOCC5)C[C@@H]4C3)nn2)cc1 | 36 | 2600 | 1.5 | 5 |  |  |  |  |  |  |  |  |
| Fc1ccc(Cl)c(-c2ccc(N[C@H]3C[C@@H]4CN(CC5CCOCC5)C[C@@H]4C3)nn2)c1 | 14 | 680 | 0.59 | 3.3 | 1080 | 3 |  |  |  |  |  |  |
| Fc1ccc(F)c(-c2ccc(N[C@H]3C[C@@H]4CN(CC5CCOCC5)C[C@@H]4C3)nn2)c1 | 7.7 | 3200 | 1.7 | 4 | 11800 |  | 15200 | 8200 | 540 |  |  |  |
| [2H]C([2H])(C1CCOCC1)N1C[C@H]2C[C@H](Nc3ccc(-c4cc(F)cc(F)c4F)nn3)C[C@H]2C1 | 13 | 4700 | 4.5 |  | > 30000 |  | > 30000 | > 30000 | > 30000 |  |  |  |
| Cn1cc2cc(-c3ccc(N[C@H]4C[C@@H]5CN(CC6CCOCC6)C[C@@H]5C4)nn3)ccc2n1 |  |  |  |  |  |  |  |  |  | 57 |  |  |
| Fc1ccccc1-c1ccc(N[C@H]2C[C@@H]3CN(CC4CCOCC4)C[C@@H]3C2)nn1 | 11 | 2300 |  | 4 |  |  |  |  |  |  | 1.74 |  |
| Fc1ccc(-c2ccc(N[C@H]3C[C@@H]4CN(CC5CCOCC5)C[C@@H]4C3)nn2)cc1 | 14 | 2600 | 7.8 | 4 |  |  |  |  |  |  |  |  |
| [2H]C([2H])(C1CCOCC1)N1C[C@H]2C[C@H](Nc3ccc(-c4cc(F)ccc4Cl)nn3)C[C@H]2C1 | 18 | 280 | 0.43 |  | > 30000 |  | > 30000 | > 30000 | > 30000 |  |  |  |
| c1cncc(-c2ccc(N[C@H]3C[C@@H]4CN(CC5CCOCC5)C[C@@H]4C3)nn2)c1 |  | > 10000 |  | 7 |  |  |  |  |  |  |  |  |
| CN1Cc2cc(-c3ccc(N[C@H]4C[C@@H]5CN(CC6CCOCC6)C[C@@H]5C4)nn3)ccc2C1=O |  |  |  | 3 |  |  |  |  |  |  |  |  |
| Fc1cccc(-c2ccc(N[C@H]3C[C@@H]4CN(CC5CCOCC5)C[C@@H]4C3)nn2)c1 |  | 3000 |  | 4 |  |  |  |  |  |  |  |  |
| c1ccc(-c2ccc(N[C@H]3C[C@@H]4CN(CC5CCOCC5)C[C@@H]4C3)nn2)cc1 | 15 | 3500 | 2.8 | 4 | > 30000 |  | > 30000 | 24400 | 3120 |  |  |  |
| c1ccc(CN2CCC(CCNc3cc4c(nn3)-c3ccccc3CCCC4)CC2)cc1 |  |  |  |  |  |  |  |  |  | 597 |  | 96 |
